ChEMBL document CHEMBL1148673, “Peptidomimetic C5a receptor antagonists with hydrophobic substitutions at the C-terminus: increased receptor specificity and in vivo activity” (Bioorg Med Chem Lett, 2006)
Residues, ends and D or L forms follow the SMILES beside them.

Target: T1, C5a anaphylatoxin chemotactic receptor 1 (Homo sapiens, UniProt P21730)
T1 sequence (P21730 whole entry): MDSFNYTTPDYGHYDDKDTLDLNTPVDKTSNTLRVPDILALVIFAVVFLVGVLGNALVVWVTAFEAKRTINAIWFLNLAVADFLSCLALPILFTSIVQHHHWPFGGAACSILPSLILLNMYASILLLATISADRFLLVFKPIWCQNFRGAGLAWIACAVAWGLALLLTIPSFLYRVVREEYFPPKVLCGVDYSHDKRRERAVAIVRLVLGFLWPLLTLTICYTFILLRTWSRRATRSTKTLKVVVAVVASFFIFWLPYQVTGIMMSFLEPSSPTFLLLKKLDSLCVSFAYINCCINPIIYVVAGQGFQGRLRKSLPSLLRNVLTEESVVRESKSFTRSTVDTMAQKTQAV
Assay: Antagonist activity at human C5aR in CD88 transfected RBL cells assessed as inhibition of C5a-induced glucosaminidase release
Type: functional, cell-based
How it was run: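 Functional antagonism read as inhibition of glucosaminidase release stimulated by C5a from RBL cells transfected with CD88 (RBL+); IC50 in µM.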

Compound | IC50 [nM]
CCCCCCCC[C@@H]1NC(=O)[C@H](Cc2c[nH]c3ccccc23)NC(=O)[C@@H](CC2CCCCC2)NC(=O)[C@@H]2CCCN2C(=O)[C@@H](NC(=O)[C@H](Cc2ccccc2)NC(C)=O)CCCNC1=O | 300
CC(=O)N[C@@H](Cc1ccccc1)C(=O)N[C@H]1CCCNC(=O)[C@H](CC2CCCCC2)NC(=O)[C@H](Cc2c[nH]c3ccccc23)NC(=O)[C@@H](CC2CCCCC2)NC(=O)[C@@H]2CCCN2C1=O (HELM PEPTIDE1{[ac].F.[Orn].P.[O=C([C@@H](CC1CCCCC1)N[*:1])[*:2]].W.[Cha]}$PEPTIDE1,PEPTIDE1,3:R3-7:R2$$$V2.0) | 45
CC(=O)N[C@@H](Cc1ccccc1)C(=O)N[C@H]1CCCNC(=O)[C@H](CC(C)C)NC(=O)[C@H](Cc2c[nH]c3ccccc23)NC(=O)[C@@H](CC2CCCCC2)NC(=O)[C@@H]2CCCN2C1=O (HELM PEPTIDE1{[ac].F.[Orn].P.[O=C([C@@H](CC1CCCCC1)N[*:1])[*:2]].W.L}$PEPTIDE1,PEPTIDE1,3:R3-7:R2$$$V2.0) | 54
CC(=O)N[C@@H](Cc1ccccc1)C(=O)N[C@@H](CCCN)C(=O)N1CCC[C@H]1C(=O)N[C@H](CC1CCCCC1)C(=O)N[C@@H](Cc1c[nH]c2ccccc12)C(=O)N[C@@H](CCCN=C(N)N)C(=O)O | 535
CC(=O)N[C@@H](Cc1ccccc1)C(=O)N[C@H]1CCCNC(=O)[C@H](Cc2cccc3ccccc23)NC(=O)[C@H](Cc2c[nH]c3ccccc23)NC(=O)[C@@H](CC2CCCCC2)NC(=O)[C@@H]2CCCN2C1=O (HELM PEPTIDE1{[ac].F.[Orn].P.[O=C([C@@H](CC1CCCCC1)N[*:1])[*:2]].W.[O=C([C@H](Cc1cccc2ccccc12)N[*:1])[*:2]]}$PEPTIDE1,PEPTIDE1,3:R3-7:R2$$$V2.0) | 51
CC(=O)N[C@@H](Cc1ccccc1)C(=O)N[C@H]1CCCNC(=O)[C@H](Cc2ccccc2)NC(=O)[C@H](Cc2c[nH]c3ccccc23)NC(=O)[C@@H](CC2CCCCC2)NC(=O)[C@@H]2CCCN2C1=O (HELM PEPTIDE1{[ac].F.[Orn].P.[O=C([C@@H](CC1CCCCC1)N[*:1])[*:2]].W.F}$PEPTIDE1,PEPTIDE1,3:R3-7:R2$$$V2.0) | 26
CC(=O)N[C@@H](Cc1ccccc1)C(=O)N[C@H]1CCCNC(=O)[C@H](Cc2ccc3ccccc3c2)NC(=O)[C@H](Cc2c[nH]c3ccccc23)NC(=O)[C@@H](CC2CCCCC2)NC(=O)[C@@H]2CCCN2C1=O (HELM PEPTIDE1{[ac].F.[Orn].P.[O=C([C@@H](CC1CCCCC1)N[*:1])[*:2]].W.[O=C([C@H](Cc1ccc2ccccc2c1)N[*:1])[*:2]]}$PEPTIDE1,PEPTIDE1,3:R3-7:R2$$$V2.0) | 76
CC(=O)N[C@@H](Cc1ccccc1)C(=O)N[C@H]1CCCNC(=O)[C@H](CCCCNC(=N)N)NC(=O)[C@H](Cc2c[nH]c3ccccc23)NC(=O)[C@@H](CC2CCCCC2)NC(=O)[C@@H]2CCCN2C1=O | 360
CC(=O)N[C@@H](Cc1ccccc1)C(=O)N[C@H]1CCCNC(=O)[C@H](CCC2CCCCC2)NC(=O)[C@H](Cc2c[nH]c3ccccc23)NC(=O)[C@@H](CC2CCCCC2)NC(=O)[C@@H]2CCCN2C1=O | 146
CCCC[C@H]1NC(=O)[C@H](Cc2c[nH]c3ccccc23)NC(=O)[C@@H](CC2CCCCC2)NC(=O)[C@@H]2CCCN2C(=O)[C@@H](NC(=O)[C@H](Cc2ccccc2)NC(C)=O)CCCNC1=O (HELM PEPTIDE1{[ac].F.[Orn].P.[O=C([C@@H](CC1CCCCC1)N[*:1])[*:2]].W.[CCCC[C@@H](N[*:1])C(=O)[*:2]]}$PEPTIDE1,PEPTIDE1,3:R3-7:R2$$$V2.0) | 107
CC[C@H](C)[C@@H]1NC(=O)[C@H](Cc2c[nH]c3ccccc23)NC(=O)[C@@H](CC2CCCCC2)NC(=O)[C@@H]2CCCN2C(=O)[C@@H](NC(=O)[C@H](Cc2ccccc2)NC(C)=O)CCCNC1=O | 50
CC(=O)N[C@@H](Cc1ccccc1)C(=O)N[C@H]1CCCNC(=O)[C@H](C)NC(=O)[C@H](Cc2c[nH]c3ccccc23)NC(=O)[C@@H](CC2CCCCC2)NC(=O)[C@@H]2CCCN2C1=O (HELM PEPTIDE1{[ac].F.[Orn].P.[O=C([C@@H](CC1CCCCC1)N[*:1])[*:2]].W.A}$PEPTIDE1,PEPTIDE1,3:R3-7:R2$$$V2.0) | 6900
